Assay type in all cases: cell-based
One assay has as its target T1, human FPR2 (Homo sapiens, UniProt P25090).
T1 sequence (P25090 1-351): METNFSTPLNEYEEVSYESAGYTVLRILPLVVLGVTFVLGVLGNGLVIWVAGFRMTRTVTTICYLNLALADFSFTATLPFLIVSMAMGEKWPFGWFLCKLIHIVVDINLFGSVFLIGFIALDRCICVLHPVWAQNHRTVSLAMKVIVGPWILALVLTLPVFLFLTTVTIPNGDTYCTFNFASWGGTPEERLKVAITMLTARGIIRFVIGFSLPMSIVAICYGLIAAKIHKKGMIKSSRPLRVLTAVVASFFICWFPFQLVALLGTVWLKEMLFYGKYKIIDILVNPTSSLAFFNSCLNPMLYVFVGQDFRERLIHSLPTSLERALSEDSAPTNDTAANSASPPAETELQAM
Nature of the assay: Ca2+ mobilization in HL-60 cells transfected with FPR2. The note with it: HL-60-FPR2 cells; for Ca2+ Mobilization Efficacy, FPR2: percent of the response induced by 5 nM WKYMVm; for EC50: read-out: Ca2+ Mobilization EC50, FPR2, mean of three independent experiments, N.A. = no activity, limits efficacy > 20 % and EC50 < 50 μM. The procedure, abridged: (§1)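 Stably transfected HL-60 cells were grown in RPMI 1640 with 10% heat-inactivated FCS, 10 mM HEPES and G418 (1 mg/mL). Cells were loaded with Fluo-4 AM (1.25 μg/mL final) for 30 min at 37 °C in the dark, then resuspended in HBSS with Ca²⁺/Mg²⁺ at 2 × 10⁵ cells/well. Fluorescence (ex 485/em 538 nm) was read every 5 s for 240 s at room temperature after compound addition. Peak change over baseline was set against 5 nM fMLF (FPR1) or 5 nM WKYMVm (FPR2, FPR3) as 100%. Curves had 5–6 points, from three independent experiments.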

A further assay deals with T2, human FPR1 (Homo sapiens, UniProt P21462).
T2 sequence (P21462 1-350): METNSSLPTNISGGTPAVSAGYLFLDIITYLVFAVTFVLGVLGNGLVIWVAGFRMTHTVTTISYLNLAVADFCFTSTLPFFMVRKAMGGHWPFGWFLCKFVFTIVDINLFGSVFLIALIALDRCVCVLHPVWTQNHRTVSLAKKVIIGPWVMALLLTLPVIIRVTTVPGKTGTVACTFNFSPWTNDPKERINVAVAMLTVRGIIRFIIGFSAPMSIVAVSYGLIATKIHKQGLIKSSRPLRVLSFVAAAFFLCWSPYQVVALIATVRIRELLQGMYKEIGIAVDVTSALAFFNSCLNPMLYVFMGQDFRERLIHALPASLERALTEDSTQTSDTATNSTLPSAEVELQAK
Nature of the assay: Ca2+ mobilization in HL-60 cells transfected with FPR1. The note with it: HL-60-FPR1 cells; for Ca2+ Mobilization Efficacy, FPR1: percent of the response induced by 5 nM fMLF; for EC50: read-out: Ca2+ Mobilization EC50, FPR1, mean of three independent experiments, N.A. = no activity, limits efficacy > 20 % and EC50 < 50 μM. Put shortly:
as §1

The target of the next assay is T3, human FPR3 (Homo sapiens, UniProt P25089).
T3 sequence (P25089 1-353): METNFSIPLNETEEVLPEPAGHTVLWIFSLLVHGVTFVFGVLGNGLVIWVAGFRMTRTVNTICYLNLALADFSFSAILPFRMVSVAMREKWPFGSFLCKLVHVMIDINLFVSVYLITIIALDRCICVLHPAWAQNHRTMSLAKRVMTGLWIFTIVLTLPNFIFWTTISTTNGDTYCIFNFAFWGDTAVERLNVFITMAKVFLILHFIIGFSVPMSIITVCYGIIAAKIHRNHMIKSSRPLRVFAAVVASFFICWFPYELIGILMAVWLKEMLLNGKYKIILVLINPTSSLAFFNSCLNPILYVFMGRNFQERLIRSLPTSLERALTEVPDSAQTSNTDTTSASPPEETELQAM
Nature of the assay: Ca2+ mobilization in HL-60 cells transfected with FPR3. Conditions: HL-60-FPR3 cells; for Ca2+ Mobilization Efficacy, FPR3: percent of the response induced by 5 nM WKYMVm; for EC50: read-out: Ca2+ Mobilization EC50, FPR3, mean of three independent experiments, N.A. = no activity, limits efficacy > 20 % and EC50 < 50 μM. Put shortly:
as §1

The structures appear in SMILES notation.

Consider `C[C@H]1CC(c2ccccc2)=NN(CC(=O)Nc2ccc(Br)cc2)C1=O` [S-(-)-4a, S-(-)-N-(4-Bromophenyl)-2-[5-methyl-6-oxo-3-phenyl-5,6-dihydropyridazin-1(4H)-yl] acetamide], for which, at human FPR2, the “Ca2+ Mobilization Efficacy, FPR2” value is listed as 95% and the EC50 was determined as 10.7 µM. Moreover, on human FPR1, the “Ca2+ Mobilization Efficacy, FPR1” value came out at 75% and the EC50 is 19.5 µM. At human FPR3, the “Ca2+ Mobilization Efficacy, FPR3” value is 40% and the half-maximal effective concentration (EC50) was found to be 8.3 µM.

Take `Cc1cc(-c2ccccc2)nn(CC(=O)Nc2ccc(Br)cc2)c1=O` [8a, N-(4-Bromophenyl)-2-[5-methyl-6-oxo-3-phenylpyridazin-1(6H)-yl]acetamide]: at human FPR2, the “Ca2+ Mobilization Efficacy, FPR2” value is 45%. Besides, on human FPR1, the “Ca2+ Mobilization Efficacy, FPR1” value came to 50%.

As for `C[C@@H]1CC(c2ccccc2)=NN(CC(=O)Nc2ccc(Br)cc2)C1=O` [R-(+)-4a, R-(+)-N-(4-Bromophenyl)-2-[5-methyl-6-oxo-3-phenyl-5,6-dihydropyridazin-1(4H)-yl] acetamide], on human FPR2, the “Ca2+ Mobilization Efficacy, FPR2” value came to 85% and the EC50 amounted to 10 µM. Also, on human FPR1, the “Ca2+ Mobilization Efficacy, FPR1” value was 80% and the EC50 was 24.4 µM. On human FPR3, the “Ca2+ Mobilization Efficacy, FPR3” value turned out to be 40% and the EC50 came out at 7.1 µM.

`CC1CC(c2ccccc2)=NN(CC(=O)Nc2ccc(Br)cc2)C1=O` (racemic) [(±)-4a, (±)-N-(4-Bromophenyl)-2-[5-methyl-6-oxo-3-phenyl-5,6-dihydropyridazin-1(4H)-yl]acetamide]: at human FPR2, the “Ca2+ Mobilization Efficacy, FPR2” value is 65% and the EC50 stood at 7 µM. For the same molecule, at human FPR1, the “Ca2+ Mobilization Efficacy, FPR1” value came out at 55% and the concentration for a half-maximal effect (EC50) stood at 23.5 µM.
